The values below come from ChEMBL document CHEMBL1121400, “Quantitative structure--activity correlations of rifamycins as inhibitors of viral RNA-directed DNA polymerase and mammalian alpha and beta DNA polymerases” (J Med Chem, 1980).

Data set [1] in a line: Ability to inhibit mouse alpha DNA polymerase. The procedure, abridged: (§1)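 Enzyme in 50% glycerol, 1 mM dithiothreitol, 0.5 M KCl and 50 mM Tris-HCl pH 7.5 was premixed with inhibitor in 100% Me2SO and held on ice 10 min. Cocktail (MnCl2, KCl, NaF, BSA, [3H]dGTP, poly(2'-O-methylcytidylic acid)·d(pG)12-18) was then added. Incubation was 45 min at 37 °C.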
The nature of data set [2]: Partition coefficient (logP). Particulars: octanol/water, logP.
In data set [3] the target is Gag-Pol polyprotein (Woolly monkey sarcoma virus) (UniProt P03359). Description: Inhibition of simian sarcoma virus reverse transcriptase. The procedure, abridged: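 SSV-1 RNA-dependent DNA polymerase purified from tissue culture fluid of 71 AP1 cells. 50 µL reaction containing 20% glycerol, 1 mM DTT, BSA, Tris-HCl pH 7.5, MnCl2, KCl, NaF, [3H]dGTP and poly(2'-O-methylC)·d(pG)12-18. Compound in Me2SO is mixed with enzyme on ice for 10 min before the cocktail is added, then incubated 45 min at 37 °C. Radioactivity in product; 50% inhibitory concentration from triplicate dose–response curves spanning 10^-3 to 10^-7 M.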
Sequence of Gag-Pol polyprotein (Woolly monkey sarcoma virus) (P03359 whole entry): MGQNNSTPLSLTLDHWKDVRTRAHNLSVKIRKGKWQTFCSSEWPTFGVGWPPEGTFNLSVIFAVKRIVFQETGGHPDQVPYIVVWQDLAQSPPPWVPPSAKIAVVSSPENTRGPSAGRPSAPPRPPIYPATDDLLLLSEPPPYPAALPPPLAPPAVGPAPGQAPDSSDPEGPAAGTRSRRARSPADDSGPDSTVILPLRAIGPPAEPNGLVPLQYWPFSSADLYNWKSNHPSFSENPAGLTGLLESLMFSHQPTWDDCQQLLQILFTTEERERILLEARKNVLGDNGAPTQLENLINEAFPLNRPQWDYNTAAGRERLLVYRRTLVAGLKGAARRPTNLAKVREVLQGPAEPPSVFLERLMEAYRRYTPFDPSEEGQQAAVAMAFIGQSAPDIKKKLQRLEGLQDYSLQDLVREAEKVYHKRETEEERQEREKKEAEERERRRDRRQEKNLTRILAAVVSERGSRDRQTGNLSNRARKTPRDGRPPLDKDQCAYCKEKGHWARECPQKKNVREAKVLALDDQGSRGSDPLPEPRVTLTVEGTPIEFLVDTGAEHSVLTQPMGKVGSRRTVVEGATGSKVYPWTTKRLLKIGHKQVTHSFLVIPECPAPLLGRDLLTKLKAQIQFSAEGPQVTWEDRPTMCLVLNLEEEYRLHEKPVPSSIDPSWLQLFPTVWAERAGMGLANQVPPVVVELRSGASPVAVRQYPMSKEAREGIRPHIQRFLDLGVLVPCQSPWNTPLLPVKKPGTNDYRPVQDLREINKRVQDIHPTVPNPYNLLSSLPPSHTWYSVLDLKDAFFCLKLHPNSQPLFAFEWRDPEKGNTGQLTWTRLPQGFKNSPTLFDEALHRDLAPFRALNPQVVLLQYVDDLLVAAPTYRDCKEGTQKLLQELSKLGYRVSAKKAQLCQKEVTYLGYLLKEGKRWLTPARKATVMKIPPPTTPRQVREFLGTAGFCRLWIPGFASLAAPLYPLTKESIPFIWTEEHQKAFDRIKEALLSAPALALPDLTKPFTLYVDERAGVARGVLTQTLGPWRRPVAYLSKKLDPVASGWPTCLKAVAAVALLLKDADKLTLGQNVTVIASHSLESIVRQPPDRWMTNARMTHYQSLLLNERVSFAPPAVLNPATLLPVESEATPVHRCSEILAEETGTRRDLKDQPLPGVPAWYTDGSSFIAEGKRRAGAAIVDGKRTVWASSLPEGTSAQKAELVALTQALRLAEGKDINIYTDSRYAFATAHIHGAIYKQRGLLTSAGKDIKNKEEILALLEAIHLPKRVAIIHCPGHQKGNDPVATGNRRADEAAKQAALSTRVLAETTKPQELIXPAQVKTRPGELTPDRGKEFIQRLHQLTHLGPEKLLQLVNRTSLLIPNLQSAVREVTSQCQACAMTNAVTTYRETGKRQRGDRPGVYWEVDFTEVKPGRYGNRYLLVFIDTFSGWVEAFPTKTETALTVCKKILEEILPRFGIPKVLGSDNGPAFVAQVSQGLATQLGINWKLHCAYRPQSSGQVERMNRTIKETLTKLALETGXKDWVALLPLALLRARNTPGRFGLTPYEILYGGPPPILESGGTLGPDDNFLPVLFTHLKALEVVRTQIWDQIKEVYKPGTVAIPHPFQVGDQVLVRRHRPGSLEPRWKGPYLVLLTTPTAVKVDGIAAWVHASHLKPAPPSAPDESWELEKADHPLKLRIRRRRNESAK

Data set [4] concerns the target DNA polymerase beta (Mus musculus, UniProt Q8K409). Description: Ability to inhibit mouse beta DNA polymerase. A digest of the protocol:
as §1

Data set [5] concerns the target DNA polymerase beta (Mus musculus) (UniProt Q8K409). Description: The logarithm of the reciprocal of the concentration which produces 50% inhibition of mammalian beta DNA polymerase. The procedure, abridged:
(§2)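 Mammalian α or β DNA polymerase in 100 µL reaction: enzyme in 50% glycerol, 1 mM DTT, 0.5 M KCl, Tris-HCl pH 7.5; Me2SO compound; cocktail with MnCl2, NaF, [3H]dGTP, poly(2'-O-methylC)·d(pG)12-18 template. Compound added first, then enzyme, then cocktail; 45 min at 37 °C. Product radioactivity, background-corrected against Me2SO controls; 50% concentration from triplicate five-dose curves, 10^-3–10^-7 M, expressed as log(1/C).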

Data set [6] is described as follows: The logarithm of the reciprocal of the concentration which produces 50% inhibition of mammalian alpha DNA polymerase. A digest of the protocol:
as §2

Data set [7] has as its target Gag-Pol polyprotein (Woolly monkey sarcoma virus, UniProt P03359). Description: Ability to inhibit simian sarcoma virus reverse transcriptase. The procedure, abridged: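 Purified SSV-1 RNA-dependent DNA polymerase from 71 AP1 culture fluids, in 20% glycerol, 1 mM dithiothreitol, 1 mg/mL BSA and 50 mM Tris-HCl pH 7.5, was held 10 min on ice with inhibitor in Me2SO. Mn2+/[3H]dGTP cocktail with poly(2'-O-methylcytidylic acid)·d(pG)12-18 template was added, then 45 min at 37 °C. Background-corrected triplicate dose series; the 50% inhibition concentration was extrapolated.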

Sequence of Gag-Pol polyprotein (P03359 642-1310 limits assumed): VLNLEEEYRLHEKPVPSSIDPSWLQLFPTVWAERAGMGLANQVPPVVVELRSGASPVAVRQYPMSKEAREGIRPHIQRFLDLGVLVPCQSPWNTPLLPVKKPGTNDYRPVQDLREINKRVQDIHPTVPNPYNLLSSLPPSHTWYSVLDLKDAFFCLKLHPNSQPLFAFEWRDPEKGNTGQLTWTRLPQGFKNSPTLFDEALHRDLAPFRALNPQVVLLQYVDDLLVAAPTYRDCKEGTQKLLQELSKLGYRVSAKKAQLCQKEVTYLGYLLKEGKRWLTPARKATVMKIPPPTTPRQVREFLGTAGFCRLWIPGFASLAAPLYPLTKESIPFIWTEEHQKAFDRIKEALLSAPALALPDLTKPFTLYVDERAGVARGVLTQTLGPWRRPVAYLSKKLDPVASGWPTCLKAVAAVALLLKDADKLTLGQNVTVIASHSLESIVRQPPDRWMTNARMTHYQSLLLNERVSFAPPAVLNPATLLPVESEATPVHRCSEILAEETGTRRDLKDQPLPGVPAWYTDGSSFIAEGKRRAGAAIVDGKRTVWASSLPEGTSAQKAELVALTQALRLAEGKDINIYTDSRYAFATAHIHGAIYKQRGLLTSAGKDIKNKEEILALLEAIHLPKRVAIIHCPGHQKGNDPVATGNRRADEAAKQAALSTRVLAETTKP

In the case of `COC1/C=C/OC2(C)Oc3c(C)c(O)c4c(O)c(c(O)cc4c3C2=O)NC(=O)/C(C)=C\C=C\C(C)C(O)C(C)C(O)C(C)C(OC(C)=O)C1C` (configuration not stated), the IC50 in data set [1] worked out at 0.00023 M l-1; in data set [4], 0.00037 M l-1; in data set [7] (read-out: IC50) it was 13 µM. In data set [2], this molecule showed a logP of 0.11. In addition, the Log 1/C in data set [3], in data set [5] and in data set [6] was 2.64 each time.
Regarding `COC1/C=C/OC2(C)Oc3c(C)c(O)c4c(O)c(c(/C=N/N5CCN(N)CC5)cc4c3C2=O)NC(=O)/C(C)=C\C=C\C(C)C(O)C(C)C(O)C(C)C(OC(C)=O)C1C` (configuration not stated), the IC50 in data set [1] is 0.000165 M l-1; in data set [4] (read-out: IC50), 16 µM; in data set [7] (read-out: IC50), 25 µM. This molecule also gave a logP in data set [2] of 2. Also, the Log 1/C is 4.6 in data set [3], 4.8 in data set [5] and 3.78 in data set [6].
For `CCCN(CCC)/N=C/c1cc2c3c4c(C)c(O)c2c(O)c1NC(=O)/C(C)=C\C=C\C(C)C(O)C(C)C(O)C(C)C(OC(C)=O)C(C)C(OC)/C=C/OC(C)(O4)C3=O` (configuration not stated), the IC50 was 0.00006500000000000002 M l-1 in data set [1], 45 µM in data set [4] (read-out: IC50) and 13.5 µM in data set [7] (read-out: IC50). This molecule also yielded a logP in data set [2] of 3.85. The Log 1/C in data set [3] stood at 4.87; in data set [5], 4.35; in data set [6], 4.19.
In the case of `COC1/C=C/OC2(C)Oc3c(C)c(O)c4c(O)c(c(C=O)cc4c3C2=O)NC(=O)/C(C)=C\C=C\C(C)C(O)C(C)C(O)C(C)C(OC(C)=O)C1C` (configuration not stated), the IC50 in data set [1] was determined as 0.000102 M l-1; in data set [4] it was 0.000104 M l-1; in data set [7] (read-out: IC50) it was 17 µM. This molecule had a lipophilicity (logP) in data set [2] of 0.13. Further, the Log 1/C in data set [3], in data set [5] and in data set [6] was 2.99 each time.
Take `CCN(CC)Cc1cc2c3c4c(C)c(O)c2c(O)c1NC(=O)/C(C)=C\C=C\C(C)C(O)C(C)C(O)C(C)C(OC(C)=O)C(C)C(OC)/C=C/OC(C)(O4)C3=O` (configuration not stated): the values for the IC50 in data set [1], in data set [4] and in data set [7] (read-out: IC50) were 0.001 M l-1, 0.0011 M l-1 and 40 µM, respectively. This molecule also registered a logP in data set [2] of 1.55. Moreover, the values for the Log 1/C in data set [3], in data set [5] and in data set [6] were 4.4, 3 and 3, respectively.
Take `COC1/C=C/OC2(C)Oc3c(C)c(O)c4c(O)c(c(/C=N/Nc5ccc([N+](=O)[O-])cc5[N+](=O)[O-])cc4c3C2=O)NC(=O)/C(C)=C\C=C\C(C)C(O)C(C)C(O)C(C)C(OC(C)=O)C1C` (configuration not stated): the IC50 is 0.000045 M l-1 in data set [1], 50 µM in data set [4] (read-out: IC50) and 5.4 µM in data set [7] (read-out: IC50). Further, the logP in data set [2] amounted to 3.81. Moreover, the Log 1/C in data set [3] was 5.26; in data set [5], 4.3; in data set [6] it was 4.35.
With `COC1/C=C/OC2(C)Oc3c(C)c(O)c4c(O)c(c(/C=N/OCCCc5ccccc5)cc4c3C2=O)NC(=O)/C(C)=C\C=C\C(C)C(O)C(C)C(O)C(C)C(OC(C)=O)C1C` (configuration not stated), the IC50 turned out to be 0.000034 M l-1 in data set [1], 6.6 µM in data set [4] (read-out: IC50) and 5.6 µM in data set [7] (read-out: IC50). The same molecule showed a logP in data set [2] of 4.83. The Log 1/C in data set [3] came out at 5.25; in data set [5] it was 5.18; in data set [6], 4.46.
Consider `COC1/C=C/OC2(C)Oc3c(C)c(O)c4c(O)c(c(CN5CCNCC5)cc4c3C2=O)NC(=O)/C(C)=C\C=C\C(C)C(O)C(C)C(O)C(C)C(OC(C)=O)C1C` (configuration not stated), for which the figures for the IC50 in data set [1], in data set [4] and in data set [7] were 0.003 M l-1, 0.0042 M l-1 and 0.00145 M l-1, respectively. The molecule further had a logP in data set [2] of 1.76. The values for the Log 1/C in data set [3], in data set [5] and in data set [6] were 2.84, 2.38 and 2.52, respectively.
Regarding `COC1/C=C/OC2(C)Oc3c(C)c(O)c4c(O)c(c(/C=N/OC(c5ccccc5)c5ccccc5)cc4c3C2=O)NC(=O)/C(C)=C\C=C\C(C)C(O)C(C)C(O)C(C)C(OC(C)=O)C1C` (configuration not stated), the IC50 in data set [1] worked out at 0.000024 M l-1; in data set [4] (read-out: IC50) it was 10 µM; in data set [7] (read-out: IC50) it was 2.5 µM. Further, in data set [2], the logP was 4.96. Besides, the Log 1/C in data set [3] turned out to be 5.6; in data set [5] it was 5; in data set [6], 4.62.
For the molecule `COC1/C=C/OC2(C)Oc3c(C)c(O)c4c(O)c(c(/C=N/NC5CCCCCCCCCCCCCC5)cc4c3C2=O)NC(=O)/C(C)=C\C=C\C(C)C(O)C(C)C(O)C(C)C(OC(C)=O)C1C` (configuration not stated), the values for the IC50 in data set [1], in data set [4] (read-out: IC50) and in data set [7] (read-out: IC50) were 0.0000115 M l-1, 15 µM and 0.85 µM, respectively. In data set [2], this molecule gave a logP of 6.78. For the same molecule, the Log 1/C in data set [3] stood at 6.07; in data set [5], 4.82; in data set [6] it was 4.94.
For the molecule `COC1/C=C/OC2(C)Oc3c(C)c(O)c4c(O)c(c(/C=N/N5CCCCCCCCCC5)cc4c3C2=O)NC(=O)/C(C)=C\C=C\C(C)C(O)C(C)C(O)C(C)C(OC(C)=O)C1C` (configuration not stated), the IC50 amounted to 0.000031 M l-1 in data set [1], 22 µM in data set [4] (read-out: IC50) and 6.6 µM in data set [7] (read-out: IC50). The molecule also showed a log partition coefficient (logP) in data set [2] of 4.05. Further, the Log 1/C in data set [3] was determined as 5.18; in data set [5], 4.65; in data set [6], 4.51.
